≈ marks a conversion by molar mass, not a printed value. Calls of active or inactive are those of the source. No cut-off for these calls is given here.
Tests used:
Saccharomyces cerevisiae [1] = test: Antifungal activity against Saccharomyces cerevisiae ATCC 7754 assessed as reduction in plasma membrane fluidity at 100 ug/mL
Zygosaccharomyces bailii [2] = test: Inhibition of cell growth in Zygosaccharomyces bailii at 50 ug/mL; format: functional, organism-based
Procedure, shortened: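 Exponentially growing Z. bailii ATCC 60483 in YPD broth at 30 °C with drug at 0, 50 or 100 µg/mL. Viable counts taken over time by serial dilution in sterile saline and plating on YPD agar, 48 h at 30 °C, then CFU counted.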

Zygosaccharomyces bailii [3] = test: Antifungal activity against Zygosaccharomyces bailii assessed as growth inhibition measured after 48 hr by macrodilution assay; format: functional
Zygosaccharomyces bailii [4] = test: Antifungal activity against Zygosaccharomyces bailii assessed as growth inhibition measured at pH 9 after 48 hr by macrodilution assay; format: functional
Procedure, shortened: (§1)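 Broth macrodilution in YPD adjusted to the stated pH, Z. bailii ATCC 60483. Serial 2-fold dilutions in DMF (1% final) added to broth; inoculum 10^5 CFU/mL from a 5 h 30 °C preculture. Static incubation, 30 °C, 48 h. MIC is the lowest concentration with no visible growth; MFC is the lowest with no regrowth after 48 h subculture in drug-free YPD.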

Zygosaccharomyces bailii [5] = test: Antifungal activity against Zygosaccharomyces bailii assessed as growth inhibition measured at pH 7 after 48 hr by macrodilution assay; format: functional
Procedure, shortened: as §1

Zygosaccharomyces bailii [6] = test: Antifungal activity against Zygosaccharomyces bailii assessed as growth inhibition measured at pH 5 after 48 hr by macrodilution assay; format: functional
Procedure, shortened: as §1

Zygosaccharomyces bailii [7] = test: Antifungal activity against Zygosaccharomyces bailii assessed as growth inhibition measured at pH 3 after 48 hr by macrodilution assay; format: functional
Procedure, shortened: as §1

Zygosaccharomyces bailii [8] = test: Antifungal activity against Zygosaccharomyces bailii assessed as growth inhibition at MFC measured after 24 hr by macrodilution assay in presence of cycloheximide protein synthesis inhibitor; format: functional, organism-based
Procedure, shortened: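 Z. bailii ATCC 60483 exponential cells grown in YPD broth at 30 °C with 50 µg/mL cycloheximide. After 24 h, agent added at its MFC. Viable counts by serial dilution in sterile saline, plating on YPD agar, 48 h at 30 °C, then colony counting.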

Saccharomyces cerevisiae [9] = test: Antifungal activity against Saccharomyces cerevisiae ATCC 7754 assessed as reduction in plasma membrane fluidity at 25 ug/mL
Zygosaccharomyces bailii [10] = test: Antifungal activity against Zygosaccharomyces bailii assessed as reduction in cell viability at 100 ug/mL treated at 24, 48 and 72 hr measured after 1 hr of each addition

Structure (SMILES)	MFC (Zygosaccharomyces bailii [3]) [µg/mL]	MFC (Zygosaccharomyces bailii [3]; read-out: MFC) [µg/mL]	further results
CCCCCCCCO			Activity (Saccharomyces cerevisiae [1]): inactive
CCCCCCCCOC(=O)c1cc(O)c(O)c(O)c1			Activity (Saccharomyces cerevisiae [1]): Active
C[C@@H]1C[C@@H]([C@H](O)CC2CC(=O)NC(=O)C2)C(=O)[C@@H](C)C1			inhibition (Zygosaccharomyces bailii [2]): Active
CCC/C=C/C(=O)O [(2E)-HEXENOIC ACID]	1600 (≈ 14 mM)	800 (≈ 7.01 mM)	
CCC/C=C\C(=O)O [(2Z)-HEXENOIC ACID]	1600 (≈ 14 mM)	800 (≈ 7.01 mM)	
C/C=C/c1ccc(OC)cc1 [ANETHOLE]	400 (≈ 2.7 mM)	200 (≈ 1.35 mM)	MFC (Zygosaccharomyces bailii [4]): 1600 µg/mL (≈ 10.8 mM); MIC (Zygosaccharomyces bailii [4]): 1600 µg/mL (≈ 10.8 mM); MFC (Zygosaccharomyces bailii [5]): 1600 µg/mL (≈ 10.8 mM); MIC (Zygosaccharomyces bailii [5]): 800 µg/mL (≈ 5.4 mM); MFC (Zygosaccharomyces bailii [6]): 1600 µg/mL (≈ 10.8 mM); MIC (Zygosaccharomyces bailii [6]): 400 µg/mL (≈ 2.7 mM); MFC (Zygosaccharomyces bailii [7]): 1600 µg/mL (≈ 10.8 mM); MIC (Zygosaccharomyces bailii [7]): 100 µg/mL (≈ 0.675 mM)
CCCCCC(=O)O [HEXANOATE]	3200 (≈ 27.5 mM)	800 (≈ 6.89 mM)	
C/C=C/C=C/C(=O)OC [METHYL SORBATE]	> 3200	> 3200	
Clc1ccc(COC(Cn2ccnc2)c2ccc(Cl)cc2Cl)c(Cl)c1 (stereo not given) [MICONAZOLE]	12.5 (≈ 0.03 mM)	12.5 (≈ 0.03 mM)	
CC1(C)CCC[C@]2(C)[C@@H](C=O)C(C=O)=CC[C@@H]12 [POLYGODIAL]	50 (≈ 0.213 mM)	50 (≈ 0.213 mM)	growth inhibition (GI) (Zygosaccharomyces bailii [8]): Active; Activity (Saccharomyces cerevisiae [9]): Active; inhibition (Zygosaccharomyces bailii [10]): Active
C/C=C/C=C/C(=O)O [SORBIC ACID]	1600 (≈ 14.3 mM)	800 (≈ 7.13 mM)	
